Test [1] has as its target T1, Toll-like receptor 9 (Homo sapiens) (UniProt Q9NR96).
T1 sequence (whole entry): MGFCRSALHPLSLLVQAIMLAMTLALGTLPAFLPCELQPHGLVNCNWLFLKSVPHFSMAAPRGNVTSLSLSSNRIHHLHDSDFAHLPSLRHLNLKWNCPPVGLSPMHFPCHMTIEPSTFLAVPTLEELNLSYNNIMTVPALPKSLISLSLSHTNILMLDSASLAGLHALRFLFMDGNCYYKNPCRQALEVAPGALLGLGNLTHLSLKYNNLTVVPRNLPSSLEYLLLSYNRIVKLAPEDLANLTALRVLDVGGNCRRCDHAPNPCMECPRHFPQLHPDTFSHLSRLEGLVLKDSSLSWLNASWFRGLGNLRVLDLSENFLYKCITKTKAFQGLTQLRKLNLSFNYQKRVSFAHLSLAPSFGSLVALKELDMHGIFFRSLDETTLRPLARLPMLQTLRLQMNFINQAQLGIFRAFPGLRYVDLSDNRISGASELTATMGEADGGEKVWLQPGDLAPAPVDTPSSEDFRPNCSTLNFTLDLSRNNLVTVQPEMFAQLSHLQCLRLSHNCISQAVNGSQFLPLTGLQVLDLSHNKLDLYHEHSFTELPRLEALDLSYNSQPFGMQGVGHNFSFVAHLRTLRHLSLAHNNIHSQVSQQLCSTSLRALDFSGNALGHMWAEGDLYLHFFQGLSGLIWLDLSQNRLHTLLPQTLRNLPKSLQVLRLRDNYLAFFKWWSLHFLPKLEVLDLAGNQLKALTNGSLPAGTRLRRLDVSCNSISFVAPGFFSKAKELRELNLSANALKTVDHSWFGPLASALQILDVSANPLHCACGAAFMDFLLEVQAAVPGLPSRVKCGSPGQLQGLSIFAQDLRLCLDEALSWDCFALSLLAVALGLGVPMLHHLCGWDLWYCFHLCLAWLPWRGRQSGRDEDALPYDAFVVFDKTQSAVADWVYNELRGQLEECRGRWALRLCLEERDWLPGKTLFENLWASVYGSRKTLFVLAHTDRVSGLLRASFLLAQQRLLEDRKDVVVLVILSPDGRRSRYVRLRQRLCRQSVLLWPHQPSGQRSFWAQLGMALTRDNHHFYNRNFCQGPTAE
The experiment in a line: Induction of TLR9-mediated immune stimulation in human PBMC assessed as MIP1beta production at 10 ug/ml after 24 hrs by luminex multiplex assay (RVb = 0.03 +/- 0.02 ng/ml).

In test [2] the target is T1, Toll-like receptor 9 (Homo sapiens). The experiment in a line: Induction of TLR9-mediated immune stimulation in human PBMC assessed as IL2R production at 2 ug/ml after 24 hrs by luminex multiplex assay (RVb = 0.02 +/- 0.01 ng/ml).
Test [3] shares this target. The experiment in a line: Induction of TLR9-mediated immune stimulation in human PBMC assessed as IL1Ralpha production at 10 ug/ml after 24 hrs by luminex multiplex assay (RVb = 0.12 +/- 0.03 ng/ml).
Test [4] shares this target. Put plainly: Induction of TLR9-mediated immune stimulation in human PBMC assessed as IP10 production at 2 ug/ml after 24 hrs by luminex multiplex assay (RVb = 0.00 ng/ml).
Test [5] relates to Mus musculus. The experiment in a line: Immunostimulatory activity in C57BL/6 mouse assessed as increase in serum IL12 level at 1 mg/kg, sc after 2 hrs by ELISA. In kind it is functional, organism-based. Details: dose 1 mg/kg. In a few lines: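 Female C57BL/6 mice (n=3) received a single subcutaneous agonist dose of 1 mg/kg. Blood was taken by retro-orbital bleeding 2 h later, and serum IL-12 was measured by sandwich ELISA. Values are the mean of three mice ± SD.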
Background: ELISA stands for enzyme-linked immunosorbent assay.

Test [6] deals with T1, Toll-like receptor 9 (Homo sapiens). The experiment in a line: Induction of TLR9-mediated immune stimulation in human PBMC assessed as IL6 production at 10 ug/ml after 24 hrs by luminex multiplex assay (RVb = 0.01 ng/ml).
The target is the same in test [7]. The experiment in a line: Induction of TLR9-mediated immune stimulation in human PBMC assessed as MCP1 production at 2 ug/ml after 24 hrs by luminex multiplex assay (RVb = 0.08 +/- 0.02 ng/ml).
For test [8] the target is unchanged. The experiment in a line: Induction of TLR9-mediated immune stimulation in human PBMC assessed as MIP1alpha production at 2 ug/ml after 24 hrs by luminex multiplex assay (RVb = 0.01 ng/ml).
For test [9] the target is unchanged. The experiment in a line: Induction of TLR9-mediated immune stimulation in human PBMC assessed as IL1Ralpha production at 2 ug/ml after 24 hrs by luminex multiplex assay (RVb = 0.12 +/- 0.03 ng/ml).
The target is the same in test [10]. The experiment in a line: Induction of TLR9-mediated immune stimulation in human PBMC assessed as IL12 production at 10 ug/ml after 24 hrs by luminex multiplex assay (RVb = 0.00 ng/ml).
Test [11] shares this target. The experiment in a line: Induction of TLR9-mediated immune stimulation in human PBMC assessed as IL2R production at 10 ug/ml after 24 hrs by luminex multiplex assay (RVb = 0.02 +/- 0.01 ng/ml).
Test [12] has the same target. The experiment in a line: Induction of TLR9-mediated human B cell proliferation assessed as [3H]thymidine uptake after 56 hrs by scintillation counting. In a few lines: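 B cells were purified from human PBMCs (healthy volunteers), about 1 × 10⁵ cells, and stimulated with various agonist concentrations for 56 h. Cells were then pulsed with 0.75 μCi [³H]-thymidine and harvested 16 h later. Incorporation was counted by scintillation and reported as cpm.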

Test [13] has the same target. The experiment in a line: Induction of TLR9-mediated immune stimulation in human PBMC assessed as IL6 production at 2 ug/ml after 24 hrs by luminex multiplex assay (RVb = 0.01 ng/ml).
The target is the same in test [14]. Put plainly: Induction of TLR9-mediated immune stimulation in human PBMC assessed as MCP1 production at 10 ug/ml after 24 hrs by luminex multiplex assay (RVb = 0.08 +/- 0.02 ng/ml).

Active and inactive are the calls of the source. The rule behind the calls is not given here.

As for `Cc1cn([C@H]2C[C@H](O[C@H]3C[C@@H](O)C[C@@H](OP(=O)(S)O[C@H]4C[C@H](n5cc(C)c(=O)[nH]c5=O)O[C@@H]4COP(=O)(S)O[C@H]4[C@@H](O)[C@H](n5ccc(N)nc5=O)O[C@@H]4COP(=O)(S)O[C@H]4C[C@H](n5cc(C)c(=O)[nH]c5=O)O[C@@H]4COP(=O)(S)O[C@H]4C[C@H](n5cc(C)c(=O)[nH]c5=O)O[C@@H]4COP(=O)(S)O[C@H]4C[C@H](n5ccc6c(=O)[nH]c(N)nc65)O[C@@H]4COP(=O)(S)O[C@H]4[C@@H](O)[C@H](n5ccc(N)nc5=O)O[C@@H]4COP(=O)(S)O[C@H]4C[C@H](n5cc(C)c(=O)[nH]c5=O)O[C@@H]4COP(=O)(S)O[C@H]4[C@@H](O)[C@H](n5cnc6c(=O)[nH]c(N)nc65)O[C@@H]4COP(=O)(S)O[C@H]4C[C@H](n5cc(C)c(=O)[nH]c5=O)O[C@@H]4COP(=O)(S)O[C@H]4[C@@H](O)[C@H](n5ccc(N)nc5=O)O[C@@H]4COP(=O)(S)O[C@H]4C[C@H](n5cc(C)c(=O)[nH]c5=O)O[C@@H]4CO)C3)[C@@H](COP(=O)(S)O[C@H]3[C@@H](O)[C@H](n4ccc(N)nc4=O)O[C@@H]3COP(=O)(S)O[C@H]3C[C@H](n4cc(C)c(=O)[nH]c4=O)O[C@@H]3COP(=O)(S)O[C@H]3C[C@H](n4cc(C)c(=O)[nH]c4=O)O[C@@H]3COP(=O)(S)O[C@H]3C[C@H](n4ccc5c(=O)[nH]c(N)nc54)O[C@@H]3COP(=O)(S)O[C@H]3[C@@H](O)[C@H](n4ccc(N)nc4=O)O[C@@H]3COP(=O)(S)O[C@H]3C[C@H](n4cc(C)c(=O)[nH]c4=O)O[C@@H]3COP(=O)(S)O[C@H]3[C@@H](O)[C@H](n4cnc5c(=O)[nH]c(N)nc54)O[C@@H]3COP(=O)(S)O[C@H]3C[C@H](n4cc(C)c(=O)[nH]c4=O)O[C@@H]3COP(=O)(S)O[C@H]3[C@@H](O)[C@H](n4ccc(N)nc4=O)O[C@@H]3COP(=O)(S)O[C@H]3C[C@H](n4cc(C)c(=O)[nH]c4=O)O[C@@H]3CO)O2)c(=O)[nH]c1=O` (stereo partly drawn), the Activity in [1] was determined as 2.15 ng/mL; in [2], 0.07 ng/mL; in [3] it was 97.2 ng/mL; in [4], 0.03 ng/mL; in test [6], 0.67 ng/mL; in [7], 0.29 ng/mL. In addition, the Activity in [8] is 0.05 ng/mL; in [9], 13.6 ng/mL; in test [10], 0.2 ng/mL; in test [11], 0.28 ng/mL; in test [12] it was “Dose-dependent effect”; in [13], 0.3 ng/mL. The Activity in test [14] turned out to be 8.45 ng/mL. Moreover, the result in test [5] was Active.

Consider `Cc1cn([C@H]2C[C@H](OCCC(O)CCOP(=O)(S)O[C@H]3C[C@H](n4cc(C)c(=O)[nH]c4=O)O[C@@H]3COP(=O)(S)O[C@H]3[C@@H](O)[C@H](n4ccc(N)nc4=O)O[C@@H]3COP(=O)(S)O[C@H]3C[C@H](n4cc(C)c(=O)[nH]c4=O)O[C@@H]3COP(=O)(S)O[C@H]3C[C@H](n4cc(C)c(=O)[nH]c4=O)O[C@@H]3COP(=O)(S)O[C@H]3C[C@H](n4ccc5c(=O)[nH]c(N)nc54)O[C@@H]3COP(=O)(S)O[C@H]3[C@@H](O)[C@H](n4ccc(N)nc4=O)O[C@@H]3COP(=O)(S)O[C@H]3C[C@H](n4cc(C)c(=O)[nH]c4=O)O[C@@H]3COP(=O)(S)O[C@H]3[C@@H](O)[C@H](n4cnc5c(=O)[nH]c(N)nc54)O[C@@H]3COP(=O)(S)O[C@H]3C[C@H](n4cc(C)c(=O)[nH]c4=O)O[C@@H]3COP(=O)(S)O[C@H]3[C@@H](O)[C@H](n4ccc(N)nc4=O)O[C@@H]3COP(=O)(S)O[C@H]3C[C@H](n4cc(C)c(=O)[nH]c4=O)O[C@@H]3CO)[C@@H](COP(=O)(S)O[C@H]3[C@@H](O)[C@H](n4ccc(N)nc4=O)O[C@@H]3COP(=O)(S)O[C@H]3C[C@H](n4cc(C)c(=O)[nH]c4=O)O[C@@H]3COP(=O)(S)O[C@H]3C[C@H](n4cc(C)c(=O)[nH]c4=O)O[C@@H]3COP(=O)(S)O[C@H]3C[C@H](n4ccc5c(=O)[nH]c(N)nc54)O[C@@H]3COP(=O)(S)O[C@H]3[C@@H](O)[C@H](n4ccc(N)nc4=O)O[C@@H]3COP(=O)(S)O[C@H]3C[C@H](n4cc(C)c(=O)[nH]c4=O)O[C@@H]3COP(=O)(S)O[C@H]3[C@@H](O)[C@H](n4cnc5c(=O)[nH]c(N)nc54)O[C@@H]3COP(=O)(S)O[C@H]3C[C@H](n4cc(C)c(=O)[nH]c4=O)O[C@@H]3COP(=O)(S)O[C@H]3[C@@H](O)[C@H](n4ccc(N)nc4=O)O[C@@H]3COP(=O)(S)O[C@H]3C[C@H](n4cc(C)c(=O)[nH]c4=O)O[C@@H]3CO)O2)c(=O)[nH]c1=O` (stereo partly drawn), for which the Activity in test [1] was found to be 0.61 ng/mL; in test [2], 0.03 ng/mL; in test [3] it was 63 ng/mL; in [4] it was 0.02 ng/mL; in test [6], 0.47 ng/mL; in test [7], 0.25 ng/mL. Also, the Activity in [8] is 0.05 ng/mL; in [9], 8.94 ng/mL; in [10], 0.17 ng/mL; in test [11] it was 0.12 ng/mL; in test [12], “Dose-dependent effect”; in test [13], 0.31 ng/mL. Further, the Activity in [14] was determined as 0.64 ng/mL. For the same molecule, the outcome in [5] was Active.

(Values after ChEMBL document CHEMBL1157912, “Impact of nature and length of linker incorporated in agonists on toll-like receptor 9-mediated immune responses” (J Med Chem, 2010).)
